Legend:
[1] = target: 5-hydroxytryptamine receptor 2A (Homo sapiens, UniProt P28223); assay: Binding affinity at 5HT2A receptor
D(1B) dopamine receptor = D(1B) dopamine receptor (Homo sapiens, UniProt P21918); assay: Binding affinity at dopamine D5 receptor
D(2) dopamine receptor [2] = target: T1, D(2) dopamine receptor (Homo sapiens, UniProt P14416); assay: Binding affinity at dopamine D2 receptor
Procedure, shortened: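 Membranes from cells stably expressing D2 receptor (4-7 pmol/mg protein; Ltk- cells in one passage, CHO in another), made by hypotonic lysis and 48,000g spin and stored at -80 °C. Incubated with 0.5 nM [3H]methylspiperone for 1 h at room temperature. Nonspecific binding set by 10 µM (-)-sulpiride. Rapid filtration, then scintillation counting. One-site competition fit; Ki is the mean of separate determinations.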

[3] = Tmax in Sprague-Dawley rat plasma at 10 mg/kg, po; format: ADME, organism-based; parameters: dose 10 mg/kg, route oral
Procedure, shortened: (§1)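 Single oral dose of 10 mg/kg to two male Sprague-Dawley rats. Blood drawn at several time points. Plasma levels of individual animals, generally within ±25% of the mean, were used to calculate PK parameters.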

D(2) dopamine receptor [4] = target: T1, D(2) dopamine receptor; assay: Displacement of [3H]methylspiperone from human dopamine D2 receptor expressed in CHO cells; format: cell-based
[5] = AUC in Sprague-Dawley rat plasma at 10 mg/kg, po; format: ADME, organism-based; parameters: dose 10 mg/kg, route oral; procedure, shortened: as §1
[6] = Cmax in Sprague-Dawley rat plasma at 10 mg/kg, po; format: ADME, organism-based; parameters: dose 10 mg/kg, route oral; procedure, shortened: as §1
D(1A) dopamine receptor [7] = target: T2, D(1A) dopamine receptor (Homo sapiens, UniProt P21728); assay: Displacement of [3H]SCH 23390 from human dopamine D1 receptor expressed in CHO cells; format: cell-based
T2 sequence (P21728 whole entry): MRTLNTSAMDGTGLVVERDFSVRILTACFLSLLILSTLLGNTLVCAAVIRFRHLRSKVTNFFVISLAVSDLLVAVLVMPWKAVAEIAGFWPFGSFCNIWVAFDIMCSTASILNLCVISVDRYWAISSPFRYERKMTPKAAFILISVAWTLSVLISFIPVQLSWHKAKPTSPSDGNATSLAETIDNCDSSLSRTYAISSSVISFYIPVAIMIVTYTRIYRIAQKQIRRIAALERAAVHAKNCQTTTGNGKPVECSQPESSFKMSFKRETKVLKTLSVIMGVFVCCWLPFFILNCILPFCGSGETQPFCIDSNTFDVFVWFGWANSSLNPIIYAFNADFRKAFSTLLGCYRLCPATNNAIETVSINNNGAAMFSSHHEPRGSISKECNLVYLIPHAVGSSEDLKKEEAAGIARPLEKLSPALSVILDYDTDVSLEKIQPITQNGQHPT

D(1A) dopamine receptor [8] = target: T2, D(1A) dopamine receptor; assay: Activity at dopamine D1 receptor by cAMP assay; format: functional; conditions: for Activity: filed as antagonist
D(4) dopamine receptor = target: T3, D(4) dopamine receptor (Homo sapiens, UniProt P21917); assay: Binding affinity at dopamine D4 receptor
T3 sequence (P21917 whole entry): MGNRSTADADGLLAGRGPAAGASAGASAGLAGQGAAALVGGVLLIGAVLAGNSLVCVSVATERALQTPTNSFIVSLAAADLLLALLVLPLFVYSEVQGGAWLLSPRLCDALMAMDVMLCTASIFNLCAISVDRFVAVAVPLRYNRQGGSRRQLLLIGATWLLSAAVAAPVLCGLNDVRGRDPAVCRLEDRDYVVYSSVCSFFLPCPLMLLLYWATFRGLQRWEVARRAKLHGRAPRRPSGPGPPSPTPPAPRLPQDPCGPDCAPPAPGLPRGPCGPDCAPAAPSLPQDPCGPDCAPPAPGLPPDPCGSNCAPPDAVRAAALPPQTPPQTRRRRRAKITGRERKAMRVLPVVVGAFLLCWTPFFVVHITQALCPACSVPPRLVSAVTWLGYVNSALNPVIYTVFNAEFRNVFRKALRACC

[9] = target: T4, Alpha-2A adrenergic receptor (Homo sapiens, UniProt P08913); assay: Binding affinity at adrenergic alpha2A receptor
T4 sequence (P08913 whole entry): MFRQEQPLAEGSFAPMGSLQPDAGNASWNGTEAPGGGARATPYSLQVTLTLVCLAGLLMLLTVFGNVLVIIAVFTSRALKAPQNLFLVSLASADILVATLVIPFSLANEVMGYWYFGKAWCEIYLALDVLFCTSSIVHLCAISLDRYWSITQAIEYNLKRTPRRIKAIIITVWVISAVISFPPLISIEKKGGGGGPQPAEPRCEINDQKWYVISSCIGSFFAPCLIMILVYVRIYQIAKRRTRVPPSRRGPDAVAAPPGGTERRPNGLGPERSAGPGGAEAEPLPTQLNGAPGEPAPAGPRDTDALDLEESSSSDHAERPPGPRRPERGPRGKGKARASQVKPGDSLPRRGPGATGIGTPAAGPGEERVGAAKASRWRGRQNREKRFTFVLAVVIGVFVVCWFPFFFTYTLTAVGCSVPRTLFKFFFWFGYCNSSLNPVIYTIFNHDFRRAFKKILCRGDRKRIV

Sequence of D(1B) dopamine receptor (P21918 whole entry): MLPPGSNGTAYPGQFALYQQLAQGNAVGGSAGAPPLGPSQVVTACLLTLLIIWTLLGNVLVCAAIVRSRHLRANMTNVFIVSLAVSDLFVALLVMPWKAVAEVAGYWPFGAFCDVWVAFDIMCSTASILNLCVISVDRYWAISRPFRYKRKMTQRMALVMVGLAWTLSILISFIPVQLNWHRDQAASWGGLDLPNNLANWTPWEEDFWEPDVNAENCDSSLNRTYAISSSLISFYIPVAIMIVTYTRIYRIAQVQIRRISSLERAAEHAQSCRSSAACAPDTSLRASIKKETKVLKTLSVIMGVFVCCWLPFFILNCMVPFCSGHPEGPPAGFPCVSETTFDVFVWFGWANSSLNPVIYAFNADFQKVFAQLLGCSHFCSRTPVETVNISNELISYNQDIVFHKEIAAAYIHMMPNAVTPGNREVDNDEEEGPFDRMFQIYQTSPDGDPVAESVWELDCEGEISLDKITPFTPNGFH
Sequence of 5-hydroxytryptamine receptor 2A (P28223 whole entry): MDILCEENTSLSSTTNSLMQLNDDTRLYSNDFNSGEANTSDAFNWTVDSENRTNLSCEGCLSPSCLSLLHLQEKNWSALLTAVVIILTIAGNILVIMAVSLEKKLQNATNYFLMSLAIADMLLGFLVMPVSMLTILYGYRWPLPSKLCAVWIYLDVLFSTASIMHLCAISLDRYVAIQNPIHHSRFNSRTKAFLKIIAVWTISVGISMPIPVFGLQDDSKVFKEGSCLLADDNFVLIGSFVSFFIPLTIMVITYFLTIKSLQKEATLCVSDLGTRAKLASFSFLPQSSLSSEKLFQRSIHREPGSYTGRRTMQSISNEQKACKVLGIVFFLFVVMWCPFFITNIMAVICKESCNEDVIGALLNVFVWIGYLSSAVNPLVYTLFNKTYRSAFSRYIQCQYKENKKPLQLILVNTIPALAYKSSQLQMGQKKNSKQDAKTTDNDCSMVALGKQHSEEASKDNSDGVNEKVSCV
T1 sequence (P14416 whole entry): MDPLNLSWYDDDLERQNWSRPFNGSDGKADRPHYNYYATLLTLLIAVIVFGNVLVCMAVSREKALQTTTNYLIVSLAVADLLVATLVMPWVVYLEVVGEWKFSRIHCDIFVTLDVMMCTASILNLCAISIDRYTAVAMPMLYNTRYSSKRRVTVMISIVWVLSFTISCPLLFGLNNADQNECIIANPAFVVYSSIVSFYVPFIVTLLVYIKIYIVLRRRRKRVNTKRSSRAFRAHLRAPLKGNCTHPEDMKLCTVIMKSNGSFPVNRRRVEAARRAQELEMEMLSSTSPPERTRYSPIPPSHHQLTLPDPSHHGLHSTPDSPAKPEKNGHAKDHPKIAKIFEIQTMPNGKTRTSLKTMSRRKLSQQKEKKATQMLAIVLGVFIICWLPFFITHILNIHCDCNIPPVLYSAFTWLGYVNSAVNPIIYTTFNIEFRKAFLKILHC

Ki [1] [nM]	Ki (D(1B) dopamine receptor) [nM]	Ki (D(2) dopamine receptor [2]) [nM]	Tmax [3] [h]	Ki (D(2) dopamine receptor [4]) [nM]	AUC [5] [ng·h/mL]	Cmax [6] [ng/mL]	Ki (D(1A) dopamine receptor [7]) [nM]	Kb (D(1A) dopamine receptor [8]) [nM]	Activity (D(1A) dopamine receptor [8])	Ki (D(4) dopamine receptor) [nM]	Ki [9] [nM]	SMILES
1	73	181	1	181	2660	821	4	2.8	Antagonist	870	455	CN1CCN(C2=Nc3cc(Cl)ccc3N(NC(=O)c3ccccc3Cl)c3ccccc32)CC1
1	105	458	1	458	12900	3570	3.8	2	Antagonist	977	882	CN1CCN(C2=Nc3cc(Cl)ccc3N(NC(=O)c3cccc4ccccc34)c3ccccc32)CC1
1.2	7	383		383			2.5	2.3	Antagonist	2000	2000	CN1CCN(C2=Nc3cc(Cl)ccc3N(NC(=O)c3c(F)cccc3C(F)(F)F)c3ccccc32)CC1
2.9	58	1020		1020			3.2	6.7	Antagonist	4850	456	Cc1cccc(N)c1C(=O)NN1c2ccc(Cl)cc2N=C(N2CCN(C)CC2)c2ccccc21
2.2	31	287		287			3	2.8	Antagonist	1870	791	Cc1cccc(C)c1C(=O)NN1c2ccc(Cl)cc2N=C(N2CCN(C)CC2)c2ccccc21
				1310			7.4					CN1CCN(C2=Nc3cc(Cl)ccc3N(NC(=O)c3ccc4ccccc4c3)c3ccccc32)CC1
				608			24					CN1CCN(C2=Nc3cc(Cl)ccc3N(NC(=O)c3cc(Cl)cc(Cl)c3)c3ccccc32)CC1
				3820			62					CN1CCN(C2=Nc3cc(Cl)ccc3N(NC(=O)c3ccccc3NC3CCCCC3)c3ccccc32)CC1
				1600			103					CN1CCN(C2=Nc3cc(Cl)ccc3N(NC(=O)/C=C/c3ccccc3)c3ccccc32)CC1
				2080			30					CN1CCN(C2=Nc3cc(Cl)ccc3N(NC(=O)c3cnn(-c4ccccc4)c3C(F)(F)F)c3ccccc32)CC1
				582			56					COc1ccc(CCC(=O)NN2c3ccc(Cl)cc3N=C(N3CCN(C)CC3)c3ccccc32)cc1Cl
				181			4					CN1CCN(C2=Nc3cc(Cl)ccc3N(NC(=O)c3cccc(Cl)c3)c3ccccc32)CC1
				350			3.6					CN1CCN(C2=Nc3cc(Cl)ccc3N(NC(=O)c3cccc(I)c3)c3ccccc32)CC1
				1850			25.6					CCCC(CCC)C(=O)NN1c2ccc(Cl)cc2N=C(N2CCN(C)CC2)c2ccccc21
				1950			111					CN1CCN(C2=Nc3cc(Cl)ccc3N(NC(=O)CCC3CCCC3)c3ccccc32)CC1
0.9	53	496		496			2.6	1.7	Antagonist	808	327	CN1CCN(C2=Nc3cc(Cl)ccc3N(NC(=O)c3c(N)cccc3Cl)c3ccccc32)CC1
				92			7					CN1CCN(C2=Nc3cc(Cl)ccc3N(NC(=O)c3c(N)cccc3C(F)(F)F)c3ccccc32)CC1
				460			22					CN1CCN(C2=Nc3cc(Cl)ccc3N(NC(=O)c3ccon3)c3ccccc32)CC1
				78			39					CN1CCN(C2=Nc3cc(Cl)ccc3N(NC(=O)c3sccc3-c3ccccc3)c3ccccc32)CC1
13.8	38	340	0.5	340	2670	802	1.6	0.7	Antagonist	1810	169	COc1cccc(OC)c1C(=O)NN1c2ccc(Cl)cc2N=C(N2CCN(C)CC2)c2ccccc21
				3000			9					CN1CCN(C2=Nc3cc(Cl)ccc3N(NC(=O)c3ccsc3)c3ccccc32)CC1
				621			79					CN1CCN(C2=Nc3cc(Cl)ccc3N(NC(=O)CCc3ccccc3)c3ccccc32)CC1
				3000			47					COc1ccc(C(=O)NN2c3ccc(Cl)cc3N=C(N3CCN(C)CC3)c3ccccc32)cc1
				837			15					CN1CCN(C2=Nc3cc(Cl)ccc3N(NC(=O)c3ccco3)c3ccccc32)CC1

Source: ChEMBL document CHEMBL1146871, “Hydrazides of clozapine: a new class of D1 dopamine receptor subtype selective antagonists” (Bioorg Med Chem Lett, 2006)
